# CXCR6 inh: blocks human CXCR6 beta-arrestin recruitment; O00574; AID 602244; inhibition, % at 20 µM; CHO-K1 PathHunter CXCR6 beta-arrestin, luminescence; 0.36% of 360,000 active; in the data active = inhibition above about 34%, passing the limit was not always enough;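 also: antagonist mode with CXCL16 agonist at 10 nM final; 0% = 10 nM CXCL16 with DMSO and 100% = unstimulated wells without agonist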
# APJ antag: APJ receptor antagonism. inhibition, % at 20 µM. AID 2521. CHO-K1 APJ beta-arrestin complementation, luminescence. P35414. 0.32% of 330,000 active;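 active = inhibition above about 40% at 20 µM, limit read from the data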;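 also: cells challenged with 10 nM apelin-13 agonist together with compound; plate controls were apelin-13 plus DMSO wells for no effect and DMSO wells lacking apelin-13 for full effect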
# APJ agonist: agonists of human APJ apelin receptor | CHO-K1 APJ PathHunter beta-arrestin, luminescence; 0% DMSO wells, 100% apelin | activation, % at 20 µM | 0.11% of 330,000 active | AID 2520;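 active = activation more than six SD over the plate average, tested at 20 µM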;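 also: 0% = DMSO alone and 100% = apelin-13 at 10 nM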
#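 Test system: CHO-K1 APJ beta-arrestin complementation cell line. Amount: cell density 1000 per well. Controls: DMSO negative, 10 nM Apelin-13 positive. Signal: luminescent beta-gal fragment complementation, chemiluminescent substrate. Read-out basis: agonist-driven arrestin binding to APJ. Timing: compound stimulation 90 min at 25 °C, detection 60 min.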
# CCR6 antag: antagonists of human CCR6 receptor; P51684; CHO-K1 CCR6 PathHunter beta-arrestin, luminescence, CCL20-stimulated; inhibition, % at 20 µM; 0.49% of 340,000 active;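 active = compounds whose inhibition of the agonist-driven luminescence signal at 20 µM reaches about 50%, limit read from the data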;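 also: cells stimulated with CCL20 at 14 nM final; plate controls were DMSO with CCL20 for no effect and DMSO without agonist for full effect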
# APOBEC3A inh: human APOBEC3A DNA deaminase inhibition | inhibition, % at 20 µM | 0.41% of 330,000 active | P31941 | recombinant A3A, FAM/TAMRA ssDNA deamination fluorescence | AID 493011;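 active = at least 40% inhibition at 20 µM here, with at most 30% in a related deaminase screen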;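 also: plate controls were A3A with DMSO for no effect and wells lacking A3A enzyme for full effect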
# Target sequence (P31941 whole entry, looked up): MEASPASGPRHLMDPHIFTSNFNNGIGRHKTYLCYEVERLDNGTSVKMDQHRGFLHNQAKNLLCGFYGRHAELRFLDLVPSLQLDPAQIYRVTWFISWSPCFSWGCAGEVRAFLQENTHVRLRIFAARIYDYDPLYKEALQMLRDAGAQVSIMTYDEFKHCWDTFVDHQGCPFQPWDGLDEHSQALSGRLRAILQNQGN
# A3G deaminase: blocks human APOBEC3G single-stranded DNA deamination | Q9HC16 | recombinant A3G, ssDNA deamination FAM/TAMRA fluorescence | inhibition, % at 20 µM | 0.28% of 330,000 active | AID 493012;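 active = inhibition of at least 40% at 20 µM, with no more than 30% in the related APOBEC3A deaminase screen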;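 also: plate controls were DMSO wells with A3G for no effect and wells lacking A3G enzyme for full effect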
# Target sequence (Q9HC16 whole entry, looked up): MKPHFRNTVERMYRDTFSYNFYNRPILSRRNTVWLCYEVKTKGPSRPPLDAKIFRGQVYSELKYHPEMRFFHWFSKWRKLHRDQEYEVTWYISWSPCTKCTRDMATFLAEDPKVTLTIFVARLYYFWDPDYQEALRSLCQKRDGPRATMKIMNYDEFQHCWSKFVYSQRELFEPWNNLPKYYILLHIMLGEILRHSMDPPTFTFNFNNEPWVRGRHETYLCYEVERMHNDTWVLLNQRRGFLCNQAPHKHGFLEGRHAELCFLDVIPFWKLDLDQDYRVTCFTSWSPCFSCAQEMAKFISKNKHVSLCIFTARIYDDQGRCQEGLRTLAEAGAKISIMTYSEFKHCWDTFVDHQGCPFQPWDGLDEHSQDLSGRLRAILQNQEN
# APJ antag confirm: APJ receptor antagonism confirmation | APJ beta-arrestin recruitment, luminescence, antagonist mode | inhibition, % at 20 µM | shares compounds with APJ antag | 66% of 950 active; in the data active = inhibition above about 50%
# An asterisk follows results filed as active; . = not tested or not shown. Most compounds without a hit are left out; they make up all but 1.4% or so of the library.
SMILES,CXCR6 inh,APJ antag,APJ agonist,CCR6 antag,APOBEC3A inh,A3G deaminase,APJ antag confirm
Cc1cc(SCC(=O)N(C)C2CCCCC2)nc2ccccc12,-1,5,-4,11,-2,-6,.
S=C(N/N=C/c1ccc(Cl)cc1)N1CCOCC1,39,41*,-7,55*,-2,-6,60*
CC12CCC(O)CC1=CCC1C2CCC2(C)C(c3ccn[nH]3)CCC12 (stereo unspecified),-7,.,.,-17,.,.,.
O=C(NNc1c2ccccc2nc2ccccc12)c1ccc(O)cc1,36,41*,-7,57*,4,-7,69*
COC(=O)C1=C(CS(=O)(=O)c2ccccc2)NC(=O)NC1c1ccccc1 (stereo unspecified),1,4,-8,8,-4,-6,.
CCc1nc(SCC(=O)N2CCCCC2)c2c(=O)n(C)c(=O)n(C)c2n1,6,6,0,-2,1,-3,.
COc1cc(/C=C2/SC(=S)N(CC3CCCO3)C2=O)ccc1O (stereo unspecified),42*,48*,-4,73*,0,-2,88*
O=C(c1cccs1)c1cn(CC(=O)N2CCc3ccccc3C2)c2ccccc12,0,43*,-22,25,4,0,28
COc1ccc2c(C)cc(N3CCCCCC3)nc2c1,-5,8,0,24,-5,-9,.
Cc1cc(C(=O)NNc2ccc(C)c(C)c2)no1,17,42*,-12,22,2,0,114*
COc1ccc2oc(C(=O)Nc3cccc(S(=O)(=O)N4CCOCC4)c3)c(C)c2c1,-7,-47,5,5,-6,-11,.
Fc1ccc(NC(=S)Nc2ccc(Cl)cc2Cl)cc1,.,57*,-2,13,5,-1,63*
CCN(CC(=O)Nc1c(F)cccc1F)C(=O)c1cccc(S(=O)(=O)N(C)c2ccccc2)c1,-1,5,5,4,-4,-10,.
O=C(O)c1ccc(Nc2ccc([N+](=O)[O-])c3nonc23)cc1,34,42*,-9,59*,-2,2,76*
CC1CCN=C(N)S1 (stereo unspecified),-5,3,-4,0,0,-6,.
O=C(COC(=O)c1cccnc1Cl)c1ccc(Cl)cc1Cl,15,58*,-13,21,1,-5,60*
Cc1sc2ncnc(N/N=C/c3cccc(O)c3)c2c1C,-8,15,-1,3,-1,-3,.
O=[N+]([O-])c1ccc(CS(=O)c2ccccc2)cc1 (stereo unspecified),2,.,.,7,.,.,.
Cc1ccc(/C=N/Nc2cc(C)nc(NCc3ccccc3)n2)cc1,-13,-12,0,-2,-1,-3,.
Cc1ccc(-c2cc(-c3ccc(C)o3)nc(N)c2C#N)cc1,0,30,-6,43,2,4,.
C=CCNC(=S)N/N=C(\C)c1ccccn1,20,67*,-6,50,-3,-7,48
O=C(N/N=C/c1cc(Br)cc([N+](=O)[O-])c1O)c1ccc(NC(=O)c2ccc(F)cc2)cc1,28,49*,-9,69*,2,0,86*
CC1(C)Cc2c(cnn2-c2ccccc2)C(NC(=O)CCCN2CCCCC2=O)C1 (stereo unspecified),-1,12,1,-2,-2,-4,.
NC(=O)NNc1ncc(C(F)(F)F)cc1Cl,-4,4,-4,10,-1,-5,.
CCOc1cc(/C=C2\SC(=S)N(Nc3ccccc3)C2=O)ccc1O,44*,52*,-11,62*,-5,-4,108*
SMILES,CXCR6 inh,APJ antag,APJ agonist,CCR6 antag,APOBEC3A inh,A3G deaminase,APJ antag confirm
COc1cc(/C=C2\SC(=S)N(C(Cc3ccccc3)C(=O)O)C2=O)ccc1O (stereo unspecified),26,48*,-7,30,-2,-5,82*
COC(=O)c1ccc(N2C(c3cc(OC)cc(OC)c3)=Cc3ccc(-c4ccc(C(N)=O)cc4)cc3C2CC(=O)C2CC2)cc1 (stereo unspecified),5,.,.,.,.,.,.
O=C(COC(=O)c1ccccc1F)c1ccc(-n2nncc2-c2ccco2)cc1,24,41*,-6,35,1,-4,5
CCOc1ccc(NC(=O)CC2C(=O)N(CC)C(=S)N2CCN2CCOCC2)cc1 (stereo unspecified),-9,46*,-3,-11,-8,-6,-6
COc1ccc(Nc2ccc([N+](=O)[O-])c3nonc23)c(OC)c1,44*,44*,-7,60*,7,2,78*
COc1cc(CC(=O)OCC(=O)Nc2cc([N+](=O)[O-])ccc2Cl)cc(OC)c1OC,-8,-2,0,6,-1,-5,.
CCOC(=O)c1ccc(S(=O)(=O)NNC(=O)c2cccc(N(C)C)c2)cc1,-1,50*,0,5,2,-10,19
CS(=O)(=O)N(CC(=O)Nc1ccccc1C(=O)N1CCOCC1)c1cccc(F)c1,-3,10,-3,2,1,-3,.
Cc1ccc(N=C2C(=O)Nc3ccccc32)cc1,34,40*,-10,56*,-3,-9,78*
Cc1ccc(S(=O)(=O)NNC(=O)Cc2cccn2C)cc1,-6,13,-2,-3,0,-5,.
COc1ccc(-c2c3c(nc4sc(C(=O)Nc5cc(C)on5)c(N)c24)CCC3)cc1,10,55*,-17,9,-6,-13,30
Cc1[nH]c2ccccc2c1CCO,1,16,-3,5,-1,-5,.
Cc1cc(=O)oc2c(C)c(OCC(=O)Nc3cccnc3)ccc12,-4,4,-5,12,-4,-4,.
Oc1cccc2ccc(/C=C/c3ccccc3Cl)nc12,35,46*,-10,45,-1,-4,82*
COc1ccc(N2CC(C(=O)Nc3ccccc3C(=O)NC3CC3)CC2=O)cc1 (stereo unspecified),-14,41*,1,2,0,-11,7
O=C(Nc1nc(-c2ccccc2)cs1)C1CCCN(S(=O)(=O)c2cccc([N+](=O)[O-])c2)C1 (stereo unspecified),-15,-12,-1,5,2,3,.
CCN(CC(=O)Nc1ccc2c(c1)OCCO2)C(=O)COc1ccc(C(C)=O)cc1,-2,.,.,.,.,.,.
